Compound activity (PubChem)
Fh CTSL1 inh – cathepsin L1 inhibition, PFM18AAP counter-screen; inhibition, % at 5.96 µM; AID 1906; actives 0.49% (n = 300,000); recombinant F. hepatica cathepsin L1, Z-Leu-Arg-MCA fluorescence;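 active = inhibition above the mean of all tested compounds plus 3 SD, set per screening campaign, cut at about 17% in these data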;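 note: 0% = plate median of test compound wells and 100% = 1 µM Z-Phe-Ala-diazomethylketone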
aDG glyco up – alpha-DG glycosylation activation. actives 0.22% (n = 360,000). Pro5-aDG cells, alpha-DG glycosylation AlphaScreen (IIH6); 0% Pro5, 100% B10-LARGE cell signal. activation, % at 10 µM. AID 624168;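 active = activation of at least 8% versus controls, or a plate z-score of at least 8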;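 note: Pro5 are CHO cells carrying HIG-tagged alpha-DG that lacks glycosylation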
PKA-R2B activ – activates the human PKA-R2B holoenzyme complex; actives 0.079% (n = 340,000); activation, % at 11.4 µM; PKA-R2B holoenzyme dissociation, Cy5-IP20 fluorescence polarization; R2B truncated from residue 108, S112A mutant; 0% DMSO only, 100% 113 µM cGMP; P22694+P31323;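 active = activation above a cutoff set at the mean over all compounds plus 3 SD, cut at about 18% in these data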;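 note: higher means more holoenzyme dissociation and a rise in polarization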
UCH37 inh – blocks the human deubiquitinase UCH37. Q9Y5K5. purified proteasome/UCH37, Ub-AMC cleavage fluorescence. inhibition, % (test concentration not listed). actives 0.33% (n = 330,000);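 active = mean inhibition over replicate wells above about 20%, limit read from the data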;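 note: 0% = compound-free wells with enzyme and 100% = wells lacking proteasome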
Target sequence (Q9Y5K5 whole entry, looked up): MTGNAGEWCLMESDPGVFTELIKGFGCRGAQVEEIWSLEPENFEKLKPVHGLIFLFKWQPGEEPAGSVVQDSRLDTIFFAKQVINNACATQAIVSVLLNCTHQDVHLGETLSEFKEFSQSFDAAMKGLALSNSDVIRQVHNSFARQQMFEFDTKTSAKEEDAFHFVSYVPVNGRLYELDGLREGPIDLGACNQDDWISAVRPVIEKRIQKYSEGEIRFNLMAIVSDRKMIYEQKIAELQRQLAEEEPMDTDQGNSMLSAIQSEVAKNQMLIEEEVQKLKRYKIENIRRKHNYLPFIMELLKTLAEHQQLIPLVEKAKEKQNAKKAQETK
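Reagent: Ub-AMC substrate; assay system: Proteasome-associated human UCH37 deubiquitinase; controls: no-proteasome and no-compound wells; read-out: % inhibition of Ub-AMC cleavage fluorescence; timing: 30 min preincubation with enzyme, 25 min cleavage at room temperature; signal: AMC fluorescence from Ub-AMC cleavage, excitation 355 nm, emission 460 nm; buffer or medium: Tris-HCl pH 7.4 plus ovalbumin, ATP-MgCl2, DTT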
PKA-R1A activ – PKA-R1A complex activation; PKA-R1A dissociation, Cy5-IP20 fluorescence polarization; scaled: DMSO 0%, 113 µM cGMP 100%; activation, % at 11.4 µM; actives 0.083% (n = 340,000);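 active = percent activation above the mean of all tested compounds plus 3 SD, cut at about 19% in these data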;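 note: higher means more PKAc released from R1A so a rise in polarization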
* hit, by the source's call. The list is not random: actives were taken first. Their share in the collection is about 0.94%.

What do the screens show for `O=[N+]([O-])c1cccc(S(=O)(=O)c2ccc(NCCOCCO)c([N+](=O)[O-])c2)c1`?
Fh CTSL1 inh: 0.0; aDG glyco up: -0.1; PKA-R2B activ: 2.6; UCH37 inh: 3.3; PKA-R1A activ: -0.4

How did N#CN(CC(N)=O)c1nc(N2CCCCC2)nc(N2CCCCC2)n1 do in these assays?
Fh CTSL1 inh: 25.3*; aDG glyco up: 0.0; PKA-R2B activ: -9.6; UCH37 inh: 3.5; PKA-R1A activ: -7.9

How did Cc1ccsc1C=NNC(=O)c1cccc(S(=O)(=O)Nc2ccccc2Cl)c1 do in these assays?
UCH37 inh: 7.2

How did CC(=O)Nc1ccc(C(=O)NCC2(N3CCCCC3)CCCCC2)cc1 do in these assays?
Fh CTSL1 inh: 20.6*; aDG glyco up: -0.2; PKA-R2B activ: 2.1; UCH37 inh: -0.4; PKA-R1A activ: 0.7

Results for Cc1ccc(C)n1Cc1ccc(C(=O)O)cc1 ?
Fh CTSL1 inh: -6.0; aDG glyco up: -0.2; PKA-R2B activ: 0.9; UCH37 inh: 29.9*; PKA-R1A activ: 2.8

What do the screens show for `O=C(NN=C(CC(=O)c1cccs1)C(F)(F)F)c1ccncc1`?
UCH37 inh: 8.6

How did CC(=O)N1CCc2c(sc(NC(=O)c3cccc(N4C(=O)CCC4=O)c3)c2C(N)=O)C1 do in these assays?
Fh CTSL1 inh: 25.2*; aDG glyco up: -0.2; PKA-R2B activ: 7.9; UCH37 inh: 12.1; PKA-R1A activ: -8.3

Results for CCn1c(SCC(=O)c2ccc3c(c2)OCCO3)nnc1-c1ccco1 ?
Fh CTSL1 inh: 17.0*; aDG glyco up: 0.3; PKA-R2B activ: -9.0; UCH37 inh: 2.1; PKA-R1A activ: 2.5

What do the screens show for `COc1ccc(C(C#N)N2N=C(C)CC2c2ccccc2)cc1` (centres undefined)?
Fh CTSL1 inh: 2.7; aDG glyco up: 0.0; PKA-R2B activ: -8.3; UCH37 inh: 1.8; PKA-R1A activ: -1.3

Results for O=C(NN=Cc1cccc(Oc2ccccc2)c1)c1ccc(O)cc1O ?
UCH37 inh: -50.5

What do the screens show for `Oc1oc(-c2cccc3ccccc23)nc1/C=N/c1nccs1`?
Fh CTSL1 inh: 22.4*; aDG glyco up: -0.3; PKA-R2B activ: -2.3; PKA-R1A activ: 3.3

How did CN(C)C(CNC(=O)c1cc(Br)ccc1Cl)c1ccco1 (centres undefined) do in these assays?
Fh CTSL1 inh: 22.4*; aDG glyco up: 0.1; PKA-R2B activ: -6.0; UCH37 inh: -0.7; PKA-R1A activ: 4.2

Results for CC(=O)Nc1ccc(NC(=O)C(C)OC(=O)c2ccccc2NS(=O)(=O)c2cccs2)cc1 (centres undefined) ?
Fh CTSL1 inh: -3.6; aDG glyco up: 0.0; PKA-R2B activ: -4.2; UCH37 inh: -0.9; PKA-R1A activ: -2.8

What do the screens show for `CC(C)(C)OC(=O)N[C@@H](Cc1ccccc1)C(=O)N[C@@H](CO)[C@H](O)[C@@H]1C[C@@H]1C(=O)N1CCCC1`?
Fh CTSL1 inh: 1.7; aDG glyco up: -0.1; PKA-R2B activ: 9.7; UCH37 inh: -0.7; PKA-R1A activ: -11.2

What do the screens show for `O=C(COc1ccc(Cl)cc1Cl)NN=CC1CC=CCC1` (centres undefined)?
UCH37 inh: -0.8

What do the screens show for `COc1ccc(N2C(=O)C(Cl)=C(Nc3ccccc3O)C2=O)cc1`?
Fh CTSL1 inh: 49.6*; aDG glyco up: 0.2; PKA-R2B activ: 18.3; UCH37 inh: 1.6; PKA-R1A activ: -4.4

What do the screens show for `CC(=O)N1CCn2c3c(c(=O)c4cc(C)ccc42)CCC31` (centres undefined)?
Fh CTSL1 inh: 24.0*; aDG glyco up: 0.0; PKA-R2B activ: -0.7; UCH37 inh: -4.8; PKA-R1A activ: -5.8

Results for C#CCOCCOCCOCCNc1nc(N2CCN(C(=O)[C@H]([C@@H](C)CC)n3cc([C@@H](N)CC(C)C)nn3)CC2)nc(N2CCN(C(=O)[C@H]([C@@H](C)CC)n3cc([C@@H](N)CC(C)C)nn3)CC2)n1 ?
Fh CTSL1 inh: 24.8*; aDG glyco up: -0.5; PKA-R2B activ: 2.1; UCH37 inh: -1.0; PKA-R1A activ: -4.7

How did O=C1C(Cl)=C(NCc2cccnc2)C(=O)c2ccccc21 do in these assays?
Fh CTSL1 inh: 27.4*; aDG glyco up: 2.9*; PKA-R2B activ: 2.6; UCH37 inh: 24.9*; PKA-R1A activ: -14.9
